Results taken from ChEMBL document CHEMBL1125885, “Dopamine autoreceptor agonists as potential antipsychotics. 3.6-Propyl-4,5,5a,6,7,8-hexahydrothiazolo[4,5-f]quinolin-2-amine” (J Med Chem, 1991).

How the values were obtained:
Rattus norvegicus [1] = test: Values for the reversal of the increase in DOPA levels in the striatum of GBL-treated rats after ip administration of 10 mg/Kg; format: functional
Summary of the method: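 Male Long-Evans rats were given the compound ip at 10 mg/kg 1 h before sacrifice. GBL (750 mg/kg ip) was given 30 min and NSD 1015 (100 mg/kg ip) 25 min before sacrifice. Striatal DOPA was measured by HPLC with electrochemical detection. The value is the percent reversal of the GBL-induced DOPA increase; n = 4 or 5 rats.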

Mus musculus = test: Effective dose required to inhibit the Locomotor activity in mouse after ip administration.; format: functional
D(1A) dopamine receptor = D(1A) dopamine receptor (Rattus norvegicus, UniProt P18901); test: In vitro binding affinity towards dopamine receptor D1 in rat striatal membrane using [3H]-SCH- 23390; format: cell membranes, Striatum
Summary of the method: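 Dopamine D1 binding in rat striatal membranes with the selective D1 antagonist [3H]SCH23390. IC50 comes from four or five compound concentrations, each run in triplicate, fitted by nonlinear regression.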

Rattus norvegicus [2] = test: Percentage inhibition of DA neural firing after administration the compound at a dose of 2.5 mg/Kg through ip route in rats.; format: functional; conditions: for inhibition in vivo at 2.5 mg/kg: Rattus norvegicus, ip
D(2) dopamine receptor = D(2) dopamine receptor (Rattus norvegicus, UniProt P61169); test: Binding affinity towards dopamine receptor D2 in rat striatal membrane using [3H]spiperone; format: cell membranes, Striatum
[3] = target: D(2) dopamine receptor (Rattus norvegicus) (UniProt P61169); test: Compound at 10E-5 M was tested in vitro for binding affinity towards dopamine receptor D2 in rat striatal membrane by using [3H]spiperone as radioligand; format: cell membranes; conditions: Striatum
Rattus norvegicus [4] = test: Effective dose required to inhibit the Locomotor activity in Rat after po administration.; format: functional
Rattus norvegicus [5] = test: Effective dose required to inhibit the Locomotor activity in rat after po administration.; format: functional
Summary of the method: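 Inhibition of spontaneous locomotor activity in rats after oral dosing. ED50 is generated from four to six doses, with 5-12 animals per dose.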

Rattus norvegicus [6] = test: Effective dose for the reversal of the increase in DOPA levels in the striatum of GBL-treated rats after ip administration; format: functional
Summary of the method: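 Male Long-Evans rats got test compound ip 1 h before sacrifice, GBL 750 mg/kg ip 30 min before and NSD 1015 100 mg/kg ip 25 min before. Striatal DOPA was measured by HPLC with electrochemical detection, n = 4 or 5 rats. ED50 (95% CI) is the dose reversing the GBL-induced DOPA rise; percent reversal at a single test dose is given otherwise.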

Rattus norvegicus [7] = test: Compound was tested for inhibition of locomotor activity after sc administration in rat; format: functional
Summary of the method: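 Spontaneous exploratory locomotor activity in rats after sc dosing. […] 5-12 animals were used per dose.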

Rattus norvegicus [8] = test: Values for the reversal of the increase in DOPA levels in the striatum of GBL-treated rats after ip administration; format: functional
Summary of the method: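 Male Long-Evans rats received test compound ip 1 h before sacrifice, GBL 750 mg/kg ip 30 min before, and NSD 1015 100 mg/kg ip 25 min before. Striatal DOPA was quantified by HPLC with electrochemical detection, n = 4 or 5 rats. ED50 (95% CI) is the dose reversing the GBL-induced DOPA rise.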

Rattus norvegicus [9] = species on record: Rattus norvegicus; test: The compound was tested for effect on brain DOPA synthesis in the striatum of NSD 1015 rat; format: functional
Summary of the method: (§1)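 Rats were dosed with NSD 1015 at 100 mg/kg ip 25 min before sacrifice and received no GBL. Test compound was given ip 1 h before sacrifice. Striatal DOPA was measured by HPLC with electrochemical detection and expressed as percent of control, n = 4 rats. Significance was set at p < 0.05 vs control.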

[10] = Minimal effective oral dose that induced EPS signs in at least one squirrel monkey upon peroral administration.; format: functional, Cercopithecidae
Rattus norvegicus [11] = test: Compound was tested for stimulation of locomotor activity after sc administration in rat; format: functional
Rattus norvegicus [12] = test: Dose to effect on Brain DOPA synthesis upon ip administration.; format: functional; summary of the method: as §1
[13] = Compound was tested for inhibition of Sidman conditioned avoidance in squirrel monkeys upon peroral administration; format: functional; conditions: po
Summary of the method: (§2)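 Sidman avoidance in squirrel monkeys with oral dosing. ED50 (95% CL) is derived from three doses, with four animals tested per dose.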

Rattus norvegicus [14] = species on record: Rattus norvegicus; test: Compound was tested for effect on brain DOPA synthesis in the striatum of NSD 1015 rat; format: functional; summary of the method: as §1
[15] = Compound was tested for inhibition of Sidman conditioned avoidance in squirrel monkeys upon peroral administration.; format: functional; conditions: Cercopithecidae, po; summary of the method: as §2
Rattus norvegicus [16] = test: Percentage inhibition of DA neural firing after administration the compound at a dose of 0.25 mg/kg through ip route in rats.; format: functional; conditions: route intraperitoneal
[17] = Mus musculus, ip, read-out: ED50
[18] = Rattus norvegicus, po, read-out: ED50
[19] = Rattus norvegicus, sc, read-out: ED50

Chain of D(1A) dopamine receptor (P18901 whole entry): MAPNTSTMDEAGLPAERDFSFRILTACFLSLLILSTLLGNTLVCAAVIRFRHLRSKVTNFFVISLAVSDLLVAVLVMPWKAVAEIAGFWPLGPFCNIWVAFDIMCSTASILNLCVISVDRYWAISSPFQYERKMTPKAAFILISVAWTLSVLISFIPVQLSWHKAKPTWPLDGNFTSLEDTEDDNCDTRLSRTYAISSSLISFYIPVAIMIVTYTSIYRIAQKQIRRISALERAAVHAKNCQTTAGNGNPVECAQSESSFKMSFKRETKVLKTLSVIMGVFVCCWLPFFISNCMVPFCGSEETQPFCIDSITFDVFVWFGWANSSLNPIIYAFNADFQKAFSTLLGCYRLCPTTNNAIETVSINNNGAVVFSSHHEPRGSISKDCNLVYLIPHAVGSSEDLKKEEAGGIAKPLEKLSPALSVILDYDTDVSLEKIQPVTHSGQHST
Chain of D(2) dopamine receptor (Rattus norvegicus) (P61169 whole entry): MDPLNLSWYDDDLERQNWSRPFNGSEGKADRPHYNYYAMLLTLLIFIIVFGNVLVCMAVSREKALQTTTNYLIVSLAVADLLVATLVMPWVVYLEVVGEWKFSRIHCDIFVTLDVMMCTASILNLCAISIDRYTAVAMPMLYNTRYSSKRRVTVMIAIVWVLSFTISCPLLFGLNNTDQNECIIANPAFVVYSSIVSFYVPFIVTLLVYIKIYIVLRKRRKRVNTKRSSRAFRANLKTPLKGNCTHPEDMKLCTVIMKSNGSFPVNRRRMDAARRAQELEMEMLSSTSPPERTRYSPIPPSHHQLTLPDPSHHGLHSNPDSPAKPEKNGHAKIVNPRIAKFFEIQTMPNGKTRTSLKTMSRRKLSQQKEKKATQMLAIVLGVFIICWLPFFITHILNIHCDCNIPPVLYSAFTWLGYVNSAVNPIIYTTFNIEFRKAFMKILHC
Chain of D(2) dopamine receptor (P61169 whole entry): as above

CCCN1CCCC2c3nc(N)sc3CCC21 (stereo in doubt; 29)
Reversal (Rattus norvegicus [1]): 100%
ED50 (Mus musculus): 7 mg/kg
IC50 (D(1A) dopamine receptor): > 10 µM
inhibition in vivo at 2.5 mg/kg (Rattus norvegicus [2]): 94%
IC50 (D(2) dopamine receptor): 1.24 µM

Nc1nc2c(s1)CCC1NCCCC21 (stereo in doubt; 26) [listing 1 of 2 here]
ED50 (Mus musculus; [17]): > 30 mg/kg

CCCN1CCCC2c3nc(N)sc3CCC21 (stereo in doubt; 28) [listing 1 of 2 here]
ED50 (Mus musculus): >30 mg/kg

CCCN1CCC2=C(CCc3sc(N)nc32)C1
ED50 (Mus musculus; [17]): 18.8 mg/kg
IC50 (D(1A) dopamine receptor): 10 µM

CCCN1CCC=C2c3nc(N)sc3CCCC21 (stereo not drawn)
ED50 (Mus musculus; [17]): > 20 mg/kg
inhibition [3]: 18%
ED50 (Rattus norvegicus [4]; [18]): > 30 mg/kg

CCCN1CCC=C(c2csc(N)n2)C1
ED50 (Rattus norvegicus [5]): 3.1 mg/kg
ED50 (Mus musculus; [17]): 4.3 mg/kg
IC50 (D(1A) dopamine receptor): 10 µM
inhibition in vivo at 2.5 mg/kg (Rattus norvegicus [2]): 100%
ED50 (Rattus norvegicus [6]): 1.3 mg/kg
IC50 (D(2) dopamine receptor): 0.574 µM

CCCN1CC=C2c3nc(N)sc3CCC2C1 (stereo not drawn)
ED50 (Mus musculus; [17]): > 30 mg/kg
IC50 (D(1A) dopamine receptor): > 10 µM

CCCN1CCC=C2c3nc(N)sc3CC[C@@H]21 (stereo in doubt; (+)-6)
ED50 (Rattus norvegicus [7]): 0.3 mg/kg
ED50 (Rattus norvegicus [8]): 1.3 mg/kg
Control (Rattus norvegicus [9]): 52.4%
ED50 (Mus musculus): 3.7 mg/kg
IC50 (D(1A) dopamine receptor): > 10 µM
EPS MED [10]: >30 mg/kg
ED50 (Rattus norvegicus [11]): 6.8 mg/kg
Inhibition (Rattus norvegicus [2]): 91%
ED50 (Rattus norvegicus [4]): 7 mg/kg
Dose (Rattus norvegicus [12]): 2.5 mg/kg
ED50 [13]: 8.3 mg/kg

Nc1nc2c(s1)CCC1NCCCC21 (stereo in doubt; 27)
inhibition [3]: 10%

CCCN1CCC=C2c3nc(N)sc3CC[C@@H]21 (stereo in doubt; (-)-6)
ED50 (Rattus norvegicus [7]): 2.5 mg/kg
Reversal (Rattus norvegicus [1]): 14%
ED50 (Mus musculus): 20.4 mg/kg
ED50 (Rattus norvegicus [11]): >30 mg/kg
Inhibition (Rattus norvegicus [2]): 22%
Control (Rattus norvegicus [14]): 153.2%
ED50 [15]: > 30 mg/kg
ED50 (Rattus norvegicus [4]): >30 mg/kg
Dose (Rattus norvegicus [12]): 20 mg/kg

CCCN1CCCC2c3nc(N)sc3CCCC21 (stereo not drawn)
ED50 (Mus musculus; [17]): > 30 mg/kg
inhibition [3]: 10%

CN1CCc2cccc3c2[C@H]1Cc1ccc(O)c(O)c1-3 [APOMORPHINE]
ED50 (Rattus norvegicus [7]; [19]): 0.03 mg/kg
ED50 (Rattus norvegicus [5]): > 30 mg/kg
ED50 (Mus musculus; [17]): 6.9 mg/kg
inhibition in vivo at 0.25 mg/kg (Rattus norvegicus [16]): 100%
ED50 (Rattus norvegicus [11]; [19]): 0.07 mg/kg

CCCN1CCC=C2c3nc(N)sc3CCC21 (racemic)
ED50 (Rattus norvegicus [7]; [19]): 0.9 mg/kg
ED50 (Rattus norvegicus [8]): 4 mg/kg
ED50 (Mus musculus; [17]): 9.4 mg/kg
IC50 (D(1A) dopamine receptor): > 10 µM
EPS MED [10]: >10 mg/kg
ED50 (Rattus norvegicus [11]; [19]): 14.5 mg/kg
inhibition in vivo at 2.5 mg/kg (Rattus norvegicus [2]): 100%
Control (Rattus norvegicus [14]): 63%
ED50 (Rattus norvegicus [4]; [18]): 18.9 mg/kg
Dose (Rattus norvegicus [12]): 5 mg/kg
ED50 [13]: 11.2 mg/kg

CCCN1CCCC(c2cccc(O)c2)C1 (single isomer, unassigned; (+))
ED50 (Rattus norvegicus [7]; [19]): 3 mg/kg
Reversal (Rattus norvegicus [1]): 58%
ED50 (Rattus norvegicus [11]; [19]): 5.8 mg/kg
inhibition in vivo at 2.5 mg/kg (Rattus norvegicus [2]): 100%

CSc1ccc2c(c1)N(CCC1CCCCN1C)c1ccccc1S2 (stereo not drawn) [THIORIDAZINE]
EPS MED [10]: <2.5 mg/kg
ED50 [13]: 3.9 mg/kg

Nc1nc2c(s1)CCC1NCCCC21 (stereo in doubt; 26) [listing 2 of 2 here]
inhibition [3]: 14%

CCCN1CCC2=C(C1)c1nc(N)sc1CC2
IC50 (D(1A) dopamine receptor): > 10 µM

CCCN1CCCC2c3nc(N)sc3CCC21 (stereo in doubt; 28) [listing 2 of 2 here]
inhibition [3]: 16%
